Laboratory results: ChEMBL document CHEMBL2311452 (J Med Chem, 2013)

Assays:
Neuraminidase [1] = molecular target: T1, Neuraminidase (Influenza A virus, UniProt B4URF0); assay: Inhibition of influenza A virus (A/Guangdong/376/2001(H1N1)) neuraminidase infected in chick embryo using MUNANA as substrate after 1 hr by spectrophotometric analysis
Neuraminidase [2] = molecular target: T1, Neuraminidase; assay: Inhibition of Influenza A virus (A/Indonesia/5/2005(H5N1)) neuraminidase infected in chick embryo using MUNANA as substrate after 1 hr by spectrophotometric analysis
Neuraminidase [3] = molecular target: T1, Neuraminidase; assay: Inhibition of Influenza A virus (A/Sydney/5/1997(H3N2)) neuraminidase infected in chick embryo using MUNANA as substrate after 1 hr by spectrophotometric analysis
[4] = Cmax in Sprague-Dawley rat at 10 mg/kg, po; format: ADME, organism-based; set-up: dose 10 mg/kg, route oral; details: in vivo
In short: (§1)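 Single 10 mg/kg oral dose given to male Sprague-Dawley rats (~250 g), three per group. Blood was sampled via the retrobulbar vein at 0, 5, 15 and 30 min and at 1, 2, 5, 8 and 24 h. Plasma concentrations were measured by LC/MS/MS, and parameters came from noncompartmental analysis of mean plasma concentrations.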

[5] = Terminal half life in Sprague-Dawley rat at 10 mg/kg, iv; format: ADME, organism-based; set-up: dose 10 mg/kg, route intravenous; details: in vivo, read-out: beta t1/2 (converted)
[6] = Volume of distribution at steady state in Sprague-Dawley rat at 10 mg/kg, iv; format: ADME, organism-based; set-up: dose 10 mg/kg, route intravenous; details: in vivo, read-out: Vdss
[7] = Clearance in Sprague-Dawley rat at 10 mg/kg, iv; format: ADME, organism-based; set-up: dose 10 mg/kg, route intravenous; details: in vivo
[8] = Tmax in Sprague-Dawley rat at 10 mg/kg, po; format: ADME, organism-based; set-up: dose 10 mg/kg, route oral; details: in vivo; in short: as §1
[9] = Oral bioavailability in Sprague-Dawley rat at 10 mg/kg; format: ADME, organism-based; details: in vivo; in short: as §1
[10] = Terminal half life in Sprague-Dawley rat at 10 mg/kg, po; format: ADME, organism-based; set-up: dose 10 mg/kg, route oral; details: in vivo, read-out: beta t1/2 (converted)
In short: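 Single 10 mg/kg oral dose given to male Sprague-Dawley rats (~250 g), three per group. Plasma concentrations were measured by LC/MS/MS, and parameters came from noncompartmental analysis of mean plasma concentrations.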

T1 sequence (B4URF0 whole entry): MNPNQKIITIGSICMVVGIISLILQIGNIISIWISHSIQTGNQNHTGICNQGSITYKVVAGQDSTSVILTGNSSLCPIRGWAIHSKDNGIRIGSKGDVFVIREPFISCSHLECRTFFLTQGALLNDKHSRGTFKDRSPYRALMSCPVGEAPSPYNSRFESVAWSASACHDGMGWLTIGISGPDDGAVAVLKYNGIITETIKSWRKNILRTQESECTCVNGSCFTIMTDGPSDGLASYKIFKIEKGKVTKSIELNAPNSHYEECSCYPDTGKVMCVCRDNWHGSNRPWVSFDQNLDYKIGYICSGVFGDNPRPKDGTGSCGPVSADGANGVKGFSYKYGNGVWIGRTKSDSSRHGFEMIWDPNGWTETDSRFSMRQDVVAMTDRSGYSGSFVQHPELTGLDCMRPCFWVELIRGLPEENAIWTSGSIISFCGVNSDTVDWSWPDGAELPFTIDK

`CC(=O)N[C@H]1[C@H]([C@H](O)[C@H](O)CO)OC(C(=O)NCCC(=O)O)=C[C@@H]1NC(=N)N` gave an IC50 (Neuraminidase [1]) of 0.36 µM, an IC50 (Neuraminidase [2]) of 0.07 µM and an IC50 (Neuraminidase [3]) of 0.5 µM.
Compound `CC(=O)N[C@H]1[C@H]([C@H](O)[C@H](O)CO)OC(C(=O)N[C@@H](CC(C)C)C(=O)O)=C[C@@H]1O` has an IC50 (Neuraminidase [1]) of over 1000 µM, an IC50 (Neuraminidase [2]) of over 1000 µM and an IC50 (Neuraminidase [3]) of 918 µM.
In the case of `CC(=O)N[C@H]1[C@H]([C@H](O)[C@H](O)CO)OC(C(=O)NCC(=O)O)=C[C@@H]1N`, the IC50 (Neuraminidase [1]) is reported as 13.9 µM, the IC50 (Neuraminidase [2]) is reported as 8.67 µM and the IC50 (Neuraminidase [3]) is reported as 16.7 µM.
`CC(=O)N[C@H]1[C@H]([C@H](O)[C@H](O)CO)OC(C(=O)NCc2ccc(C)cc2)=C[C@@H]1NC(=N)N` gave an IC50 (Neuraminidase [1]) of 0.26 µM, an IC50 (Neuraminidase [2]) of 0.28 µM and an IC50 (Neuraminidase [3]) of 0.85 µM.
With `CC(=O)N[C@H]1[C@H]([C@H](O)[C@H](O)CO)OC(C(=O)N2CCC(C(=O)O)CC2)=C[C@@H]1N` the IC50 (Neuraminidase [1]) was 6.33 µM, the IC50 (Neuraminidase [2]) was 5.76 µM and the IC50 (Neuraminidase [3]) was 5.86 µM.
Compound `CC(=O)N[C@H]1[C@H]([C@H](O)[C@H](O)CO)OC(C(=O)NCc2ccccc2)=C[C@@H]1O` has an IC50 (Neuraminidase [1]) of 143 µM, an IC50 (Neuraminidase [2]) of 822 µM and an IC50 (Neuraminidase [3]) of 707 µM.
For `CC(=O)N[C@H]1[C@H]([C@H](O)[C@H](O)CO)OC(C(=O)N[C@H](C(=O)O)C(C)C)=C[C@@H]1O`, the IC50 (Neuraminidase [1]) was over 1000 µM, the IC50 (Neuraminidase [2]) was 793 µM and the IC50 (Neuraminidase [3]) was 688 µM.
Work on `CC(=O)N[C@H]1[C@H]([C@H](O)[C@H](O)CO)OC(C(=O)O)=C[C@@H]1N=C(N)N` [ZANAMIVIR] yielded a Cmax [4] of 60 ng/mL, a half-life [5] of 1.1 h and a Vd [6] of 0.8 L/kg. It also gave a clearance [7] of 31.7 mL/min/kg and a Tmax [8] of 1.2 h.
`CC(=O)N[C@H]1[C@H]([C@H](O)[C@H](O)CO)OC(C(=O)N[C@@H](CCC(=O)O)C(=O)O)=C[C@@H]1NC(=N)N` gave an IC50 (Neuraminidase [1]) of 0.45 µM, an IC50 (Neuraminidase [2]) of 0.16 µM and an IC50 (Neuraminidase [3]) of 0.81 µM.
`CC(=O)N[C@H]1[C@H]([C@H](O)[C@H](O)CO)OC(C(=O)N[C@@H](CC(C)C)C(=O)O)=C[C@@H]1NC(=N)N` showed an IC50 (Neuraminidase [1]) of 5.11 µM, an IC50 (Neuraminidase [2]) of 3.51 µM and an IC50 (Neuraminidase [3]) of 22.5 µM.
For `CCOC(=O)C1=C[C@@H](OC(CC)CC)[C@H](NC(C)=O)[C@@H](N)C1.O=P(O)(O)O` [OSELTAMIVIR PHOSPHATE], the Cmax [4] was 30 ng/mL, the half-life [5] was 1.6 h and the Vd [6] was 1.3 L/kg. It also gave a clearance [7] of 25 mL/min/kg, a bioavailability [9] of 4.3% and a half-life [10] of 10.6 h. For the same compound, the Tmax [8] was 4 h.
`CC[C@H](C)[C@H](NC(=O)C1=C[C@H](O)[C@@H](NC(C)=O)[C@H]([C@H](O)[C@H](O)CO)O1)C(=O)O` gave an IC50 (Neuraminidase [1]) of over 1000 µM, an IC50 (Neuraminidase [2]) of 939 µM and an IC50 (Neuraminidase [3]) of 790 µM.
